{"source": "paper PMC9075408", "about": "(Journal of the American Heart Association: Cardiovascular …, 2021)", "key": {"[1]": {"test": "Plasma and hippocampal levels of 1-DL-MTRP by HPLC-MS/MS in CA/CPR rats", "type": "in vivo", "settings": "rat"}, "[2]": {"system": "rats resuscitated from cardiac arrest", "test": "CPR outcomes and survival in rat model of electrically induced CA/CPR", "type": "in vivo"}, "[3]": {"system": "rats resuscitated from cardiac arrest", "test": "Hemodynamics", "type": "in vivo, rat", "settings": "mean±SD"}, "[4]": {"system": "rats resuscitated from cardiac arrest", "test": "Myocardial function by transthoracic echocardiography in CA/CPR rats", "type": "in vivo, rat", "outline": "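Rats were pretreated by gavage with test compound (800 mg/kg per dose) or 1% carboxymethylcellulose 16 and 2 h before 8 min untreated CA and 8 min CPR. At 4 and 96 h post-ROSC, LV systolic function was assessed by transthoracic M-mode, 2D, pulsed, color and tissue Doppler echocardiography. Anaesthesia at 96 h was intraperitoneal thiopental 50 mg/kg, with 10 mg/kg recall doses if needed. Analysis used ordinary 2-way ANOVA with Sidak post hoc.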"}, "[5]": {"system": "rats resuscitated from cardiac arrest", "test": "Plasma high-sensitivity cardiac troponin T", "type": "in vivo, rat", "settings": "median [quartile 1–quartile 3]", "outline": "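Arterial blood was drawn from the femoral cannula into K3-EDTA tubes 15 min before CA and at 4 and 96 h post-ROSC. Rats had received gavage test compound (800 mg/kg per dose) or carboxymethylcellulose vehicle 16 and 2 h pre-CA, then 8 min CA and 8 min CPR. Plasma hs-cTnT was measured by electrochemiluminescence immunoassay and analysed by ordinary 2-way ANOVA with Sidak test.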"}, "[6]": {"system": "rats resuscitated from cardiac arrest", "test": "Neurological deficit score", "type": "in vivo, rat", "settings": "24, 48, 72, and 96 hours post-ROSC, all time points; score 0 (normal) to 500 (brain death)"}, "[7]": {"system": "IL1β and Arg1 mRNA, brain cortex", "test": "Inflammatory gene expression", "type": "in vivo, rat", "settings": "brain cortex 96 hours post-ROSC; not statistically significant", "outline": "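Male Sprague-Dawley ex-breeder rats underwent 8 min untreated CA and 8 min CPR after gavage with test compound (800 mg/kg per dose) or 1% carboxymethylcellulose vehicle 16 and 2 h before CA; naive rats served as controls. At 96 h post-ROSC, cortical RNA was analysed by SYBR Green real-time PCR with exon-spanning primers and Gapdh reference. Results were calculated by ΔΔCt as fold induction, mean±SD, n=4-6/group, Kruskal-Wallis/Dunn's.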"}, "[8]": {"system": "kynurenine pathway (IDO, tryptophan→kynurenine step)"}, "[9]": {"system": "kynurenine pathway (IDO, tryptophan→kynurenine step)", "settings": "96 hours post-ROSC"}, "[10]": {"settings": "2 oral doses of 800 mg/kg 16 and 2 hours before CA, 15 minutes pre-CA and 2 hours post-ROSC"}, "[11]": {"settings": "2 oral doses of 800 mg/kg 16 and 2 hours before CA, 96 hours post-ROSC"}}}
{"smiles": "Cn1cc(CC(N)C(=O)O)c2ccccc21", "note": "(racemic) [1‐DL‐MTRP, 1‐methyl‐DL‐tryptophan]", "values": [{"measurement": "1-DL-MTRP plasma concentration, average", "setting": "[1]; [10]", "result": 34, "unit": "µg/mL"}, {"measurement": "1-DL-MTRP plasma concentration, range", "setting": "[1]; [10]", "result": "20 to 40", "unit": "µg/mL"}, {"measurement": "1-DL-MTRP hippocampal concentration, average", "setting": "[1]; [11]", "result": 11.4, "unit": "µg/g"}, {"measurement": "1-DL-MTRP plasma concentration, average", "setting": "[1]; [11]", "result": 21, "unit": "µg/mL"}, {"measurement": "drug levels (plasma and brain) as molar concentrations", "setting": "[1]; 96 hours post-ROSC", "result": "52 to 96", "unit": "µM"}, {"measurement": "Resuscitation, no./total", "setting": "[2]; 800 mg/kg by gavage 16 and 2 h before CA, 8 min CA, 8 min CPR", "result": "15/17"}, {"measurement": "Time to ROSC", "setting": "[2]; median [quartile 1–quartile 3]", "result": "481 [370–482] s"}, {"measurement": "4-h survival, no./resuscitated", "setting": "[2]; rat, in vivo", "result": "15/15"}, {"measurement": "96-h survival, no./resuscitated", "setting": "[2]; rat, in vivo", "result": "10/15"}, {"measurement": "Shocks to ROSC", "setting": "[2]; rat, in vivo", "result": 1, "unit": "no."}, {"measurement": "animals that survived up to 96 hours after CA", "setting": "[2]; vehicle 62%", "result": 66, "unit": "%"}, {"measurement": "successfully resuscitated animals", "setting": "[2]; vehicle 84%", "result": 88, "unit": "%"}, {"measurement": "CPP", "setting": "[3]; PR 10 min", "result": "57±21", "unit": "mm Hg"}, {"measurement": "DAP", "setting": "[3]; PR 10 min", "result": "57±21", "unit": "mm Hg"}, {"measurement": "HR", "setting": "[3]; PR 10 min", "result": "237±54", "unit": "beats per min"}, {"measurement": "MAP", "setting": "[3]; PR 10 min", "result": "76±20", "unit": "mm Hg"}, {"measurement": "SAP", "setting": "[3]; PR 10 min", "result": "103±17", "unit": "mm Hg"}, {"measurement": "CPP", "setting": "[3]; PR 1 h", "result": "84±9", "unit": "mm Hg"}, {"measurement": "DAP", "setting": "[3]; PR 1 h", "result": "84±9", "unit": "mm Hg"}, {"measurement": "HR", "setting": "[3]; PR 1 h", "result": "335±12", "unit": "beats per min"}, {"measurement": "MAP", "setting": "[3]; PR 1 h", "result": "96±9", "unit": "mm Hg"}, {"measurement": "SAP", "setting": "[3]; PR 1 h", "result": "117±9", "unit": "mm Hg"}, {"measurement": "CPP", "setting": "[3]; PR 2 h", "result": "81±12", "unit": "mm Hg"}, {"measurement": "DAP", "setting": "[3]; PR 2 h", "result": "81±12", "unit": "mm Hg"}, {"measurement": "HR", "setting": "[3]; PR 2 h", "result": "360±20", "unit": "beats per min"}, {"measurement": "MAP", "setting": "[3]; PR 2 h", "result": "96±13", "unit": "mm Hg"}, {"measurement": "SAP", "setting": "[3]; PR 2 h", "result": "118±12", "unit": "mm Hg"}, {"measurement": "CPP", "setting": "[3]; PR 3 h", "result": "75±15", "unit": "mm Hg"}, {"measurement": "DAP", "setting": "[3]; PR 3 h", "result": "74±15", "unit": "mm Hg"}, {"measurement": "HR", "setting": "[3]; PR 3 h", "result": "358±23", "unit": "beats per min"}, {"measurement": "MAP", "setting": "[3]; PR 3 h", "result": "89±16", "unit": "mm Hg"}, {"measurement": "SAP", "setting": "[3]; PR 3 h", "result": "111±18", "unit": "mm Hg"}, {"measurement": "CPP", "setting": "[3]; PR 4 h", "result": "73±20", "unit": "mm Hg"}, {"measurement": "DAP", "setting": "[3]; PR 4 h", "result": "78±15", "unit": "mm Hg"}, {"measurement": "HR", "setting": "[3]; PR 4 h", "result": "351±51", "unit": "beats per min"}, {"measurement": "MAP", "setting": "[3]; PR 4 h", "result": "94±17", "unit": "mm Hg"}, {"measurement": "SAP", "setting": "[3]; PR 4 h", "result": "115±17", "unit": "mm Hg"}, {"measurement": "CPP", "setting": "[3]; Pre-CA", "result": "109±13", "unit": "mm Hg"}, {"measurement": "DAP", "setting": "[3]; Pre-CA", "result": "114±12", "unit": "mm Hg"}, {"measurement": "HR", "setting": "[3]; Pre-CA", "result": "375±34", "unit": "beats per min"}, {"measurement": "MAP", "setting": "[3]; Pre-CA", "result": "127±13", "unit": "mm Hg"}, {"measurement": "SAP", "setting": "[3]; Pre-CA", "result": "151±13", "unit": "mm Hg"}, {"measurement": "LVEF", "setting": "[4]; PR 4 h", "result": "36.8±3.2", "unit": "%"}, {"measurement": "LVEF", "setting": "[4]; PR 96 h", "result": "75.3±3.2", "unit": "%"}, {"measurement": "hs-cTnT", "setting": "[5]; PR 4 h", "result": "4965 [2978–5242] pg/mL"}, {"measurement": "hs-cTnT", "setting": "[5]; PR 96 h", "result": "64 [36–278] pg/mL"}, {"measurement": "hs-cTnT", "setting": "[5]; Pre-CA", "result": "98 [66–111] pg/mL"}, {"measurement": "NDS values vs vehicle-treated rats", "setting": "[6]", "result": "lower"}, {"measurement": "Arg1 gene expression", "setting": "[7]", "result": "tendency towards an increase"}, {"measurement": "CA-induced IL1β upregulation (mRNA)", "setting": "[7]", "result": "slightly reduced"}, {"measurement": "plasma kynurenine levels, % lower than in vehicle-treated rats", "setting": "[8]; 15 minutes pre-CA, P=0.0243", "result": 24, "unit": "%"}, {"measurement": "plasma kynurenine levels following CA vs vehicle-treated rats", "setting": "[8]; PR 2 hours and PR 96 hours, same time points", "result": "markedly lower than in vehicle‐treated rats"}, {"measurement": "hippocampal kynurenine levels vs vehicle-treated rats", "setting": "[9]; P=0.0409, comparable to naive rats", "result": "significantly lower than in vehicle‐treated rats"}, {"measurement": "hippocampal 5-HT concentrations", "setting": "[9]; vs naive rats", "result": "superimposable to those measured in naive rats"}]}
